Data reported in ChEMBL document CHEMBL4266009, “One Step Beyond: Design of Substrates Spanning Primed Positions of Zika Virus NS2B-NS3 Protease” (ACS Med Chem Lett, 2018).
Values belong to the molecule of their own block, whether it stands above or below them. Calls of active or inactive are those of the source. No cut-off for these calls is given here. Non-standard residues stand in square brackets, D forms with d. Residues, ends and D or L forms follow the SMILES beside them. Tyr(3-NO2) = N[C@@H](Cc1ccc(O)c([N+](=O)[O-])c1)C(=O)O; 2Abz = Nc1ccccc1C(=O)O

How the values were obtained:
[1] = test system: Zika virus; experiment: Substrate activity at recombinant ZIKV NS3 pro domain fused NS2B protease assessed as ratio of Kcat to Km in Tris-CHAPS-glycerol buffer at pH 7.4 after 30 mins
How it was run: (§1)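 Continuous fluorescence assay (Ex 320, Em 450 nm) in 10 mM Tris-HCl pH 7.4, 20% glycerol, 1 mM CHAPS at 37 °C; substrate (1.0×10-7 to 4×10^-5 M final) added to 1.64×10^-8 M NS2BLNNS3pro. Initial rates from linear portions, inner-filter corrected; KM and kcat from double-reciprocal Michaelis-Menten plots; triplicate, SD ≤20%.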

[2] = test system: Zika virus; experiment: Substrate activity at recombinant ZIKV NS3 pro domain fused NS2B protease at pH 7.4 after 30 mins by fluorescence assay
How it was run: (§2)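 pH profile: NS2BLNNS3pro 1.64×10^-8 M with substrate 2.44×10^-5 M in citrate (pH 3.0), acetate (4.0, 5.0), MES (6.0), MOPS (7.0), Tris (7.4, 10.0) or HEPES (8.0); fluorescence increase followed at 37 °C over 30 min.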

[3] = test system: Zika virus; experiment: Substrate activity at recombinant ZIKV NS3 pro domain fused NS2B protease at pH 7.4
[4] = test system: Zika virus; experiment: Substrate activity at recombinant ZIKV NS3 pro domain fused NS2B protease assessed as Km in PBS at pH 7.4 after 30 mins
How it was run: (§3)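 Kinetic constants determined in PBS pH 7.4 with the recombinant NS2BLNNS3pro; cleavage followed by ABZ fluorescence (Ex 320, Em 450 nm) at 37 °C; initial rates fitted and KM, kcat obtained from double-reciprocal Michaelis-Menten plots.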

[5] = test system: Zika virus; experiment: Substrate activity at recombinant ZIKV NS3 pro domain fused NS2B protease at pH 3 to 6 after 30 mins by fluorescence assay; how it was run: as §2
[6] = test system: Zika virus; experiment: Substrate activity at recombinant ZIKV NS3 pro domain fused NS2B protease at pH 8 to 10 after 30 mins by fluorescence assay; how it was run: as §2
[7] = test system: Zika virus; experiment: Substrate activity at recombinant ZIKV NS3 pro domain fused NS2B protease assessed as Km in Tris-CHAPS-glycerol buffer at pH 7.4 after 30 mins; how it was run: as §1
[8] = test system: Zika virus; experiment: Substrate activity at recombinant ZIKV NS3 pro domain fused NS2B protease assessed as Kcat in PBS at pH 7.4 after 30 mins; how it was run: as §3
[9] = test system: Zika virus; experiment: Substrate activity at 6.86x10'-6M of recombinant ZIKV NS3 pro domain fused NS2B protease; conditions: in the assay text read “6.86x10'-10M” for “6.86x10'-6M”
How it was run: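 Limit of detection: decreasing amounts of recombinant NS2BLNNS3pro titrated against substrate at 2.44 × 10^-5 M in PBS pH 7.4, 37 °C, 30 min; fluorescence read at 450 nm (Ex 320 nm); detection limit from fluorescence increase versus enzyme concentration; triplicate.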

[10] = test system: Zika virus; experiment: Substrate activity at recombinant ZIKV NS3 pro domain fused NS2B protease assessed as ratio of Kcat to Km in PBS at pH 7.4 after 30 mins; how it was run: as §3
[11] = test system: Zika virus; experiment: Substrate activity at recombinant ZIKV NS3 pro domain fused NS2B protease by HPLC method
[12] = Selectivity ratio of substrate activity at recombinant ZIKV NS3 pro domain fused NS2B protease to substrate activity at West Nile virus protease
[13] = test system: Zika virus; experiment: Substrate activity at recombinant ZIKV NS3 pro domain fused NS2B protease assessed as Kcat in Tris-CHAPS-glycerol buffer at pH 7.4 after 30 mins; how it was run: as §1

kcat/Km [1]: 1.1 ×10⁶ /M/s
SMILES: CC(=O)N[C@H](CCCNC(=N)N)C(=O)N[C@@H](CCCCN)C(=O)N[C@@H](CCCN)C(=O)N[C@@H](CCCNC(=N)N)C(=O)Nc1ccc2c(CC(N)=O)cc(=O)oc2c1

Activity [2]: Active
SMILES: CC(C)[C@H](NC(=O)c1ccccc1N)C(=O)N[C@@H](CCCCN)C(=O)N[C@@H](CCCCN)C(=O)N[C@@H](CCCNC(=N)N)C(=O)N[C@@H](C)C(=O)N[C@@H](C)C(=O)N[C@@H](CC(=O)O)C(=O)N[C@@H](Cc1ccc(O)c([N+](=O)[O-])c1)C(N)=O (H-[2Abz]VKKRAAD[Tyr(3-NO2)]-NH2)

Activity [2]: Active
SMILES: CC(C)[C@H](NC(=O)c1ccccc1N)C(=O)N[C@@H](CCCCN)C(=O)N[C@@H](CCCCN)C(=O)N[C@@H](CCCNC(=N)N)C(=O)N[C@@H](C)C(=O)N[C@@H](C)C(=O)N[C@@H](CCC(=O)O)C(=O)N[C@@H](Cc1ccc(O)c([N+](=O)[O-])c1)C(N)=O (H-[2Abz]VKKRAAE[Tyr(3-NO2)]-NH2)

Activity [3]: Active
Km [4]: 6.97 µM
Activity [5]: inactive
Activity [6]: Active
Km [7]: 1.23 µM
kcat [8]: 16.3 s⁻¹
Activity [9]: Active
kcat/Km [10]: 2.32 ×10⁶ /M/s
Activity [2]: Active
Activity [11]: Active
kcat/Km [1]: 1.26 ×10⁸ /M/s
Ratio [12]: 200
kcat [13]: 151 s⁻¹
SMILES: CC(C)[C@H](NC(=O)c1ccccc1N)C(=O)N[C@@H](CCCCN)C(=O)N[C@@H](CCCCN)C(=O)N[C@@H](CCCNC(=N)N)C(=O)N[C@@H](C)C(=O)N[C@@H](C)C(=O)N[C@@H](Cc1c[nH]c2ccccc12)C(=O)N[C@@H](Cc1ccc(O)c([N+](=O)[O-])c1)C(N)=O (H-[2Abz]VKKRAAW[Tyr(3-NO2)]-NH2)
